# Published values from different studies.
# Each line is one published result; the experiments were not run side by side.
# Organism: Staphylococcus aureus
# Read-out: microbial growth
SMILES,assay,system,setting,MIC
O=[N+]([O-])c1ccc(-c2nc3cccc(O)c3[nH]2)o1,broth dilution,ATCC700699 MRSA,drug-resistant strain,2 µg/mL
CCCCCCC#Cc1cncc(-c2nnc(Sc3ccc([N+](=O)[O-])cc3[N+](=O)[O-])n2C)c1,,MRSA,drug-resistant strain,≥ 20 µg/mL
O=[N+]([O-])c1ccc(/C=N/Nc2nc(Nc3ccccc3)nc(N3CCOCC3)n2)o1,,,,29 µM
CN[C@H](CC(C)C)C(=O)N[C@H]1C(=O)N[C@@H](CC(N)=O)C(=O)N[C@H]2C(=O)N[C@H]3C(=O)N[C@H](C(=O)N[C@H](C(=O)O)c4cc(O)cc(O)c4-c4cc3ccc4O)[C@H](O)c3ccc(c(Cl)c3)Oc3cc2cc(c3O[C@@H]2O[C@H](CO)[C@@H](O)[C@H](O)[C@H]2O[C@H]2C[C@](C)(N)[C@H](O)[C@H](C)O2)Oc2ccc(cc2Cl)[C@H]1O,,147,clinical isolate,0.59 µM
CNC(C)[C@@H]1CC[C@@H](N)[C@@H](O[C@H]2[C@H](O)[C@@H](O[C@H]3OC[C@](C)(O)[C@H](NC)[C@H]3O)[C@H](N)C[C@@H]2N)O1 (stereo partly shown),,NCTC8325,,0.5 to 1 µM
Cc1ccc2[nH]c3c(c2c1)CCCC3NCCc1ccc(O)cc1 (stereo not shown),broth dilution,VISA,,16 µg/mL
COC(=O)c1cc(-c2cccc(NC(=O)Nc3cccc(C(F)(F)F)c3)c2)on1,broth dilution,ATCC29213,,> 64 µg/mL
CC[C@H](C)C[C@H](C)CCCCCCCCC(=O)N[C@H]1C[C@@H](O)[C@@H](NCCN)NC(=O)[C@@H]2[C@@H](O)CCN2C(=O)[C@H]([C@H](O)CCN)NC(=O)[C@H]([C@H](O)[C@@H](O)c2ccc(O)cc2)NC(=O)[C@@H]2C[C@@H](O)CN2C(=O)[C@H]([C@@H](C)O)NC1=O,broth dilution,MB2865,,> 128 µg/mL
Clc1ccc(-c2nc3ccccc3[nH]2)c(Cl)c1,broth dilution,ATCC43300 MRSA,drug-resistant strain,256 µg/mL
CC1=C(C(=O)O)N2C(=O)[C@@H](NC(=O)[C@H](N)C3=CCC=CC3)[C@H]2SC1,,USA300,,128 µg/mL
Cc1ccc2nc(-c3c(F)cccc3Cl)[nH]c2c1,broth dilution,ATCC43300 MRSA,drug-resistant strain,64 µg/mL
CN[C@H](CC(C)C)C(=O)N[C@H]1C(=O)N[C@@H](CC(N)=O)C(=O)N[C@H]2C(=O)N[C@H]3C(=O)N[C@H](C(=O)N[C@H](C(=O)O)c4cc(O)cc(O)c4-c4cc3ccc4O)[C@H](O)c3ccc(c(Cl)c3)Oc3cc2cc(c3O[C@@H]2O[C@H](CO)[C@@H](O)[C@H](O)[C@H]2O[C@H]2C[C@](C)(N)[C@H](O)[C@H](C)O2)Oc2ccc(cc2Cl)[C@H]1O,,BAA2312,drug-resistant strain,0.78 µg/mL
COC(=O)c1cc(-c2cccc(NC(=O)Nc3ccccc3C)c2)on1,broth dilution,ATCC29213,,> 64 µg/mL
Oc1ccccc1-c1nc2ccccc2[nH]1,broth dilution,ATCC43300 MRSA,drug-resistant strain,256 µg/mL
COC(=O)c1cc(-c2cccc(NC(=O)Nc3ccc(Cl)c(Cl)c3)c2)on1,broth dilution,ATCC29213,,> 64 µg/mL
COc1cc(C)c(Cc2cnc(N)nc2N)cc1OC,broth dilution,,,~16.6 µM
CC1(C)S[C@@H]2[C@H](NC(=O)[C@H](N)c3ccccc3)C(=O)N2[C@H]1C(=O)O,,USA300,,64 µg/mL
CCC1C(=NOCc2cc(-c3ccc(Cl)cc3)no2)CC(c2ccccc2)OC1c1ccccc1 (stereo not shown),broth dilution,MTCC96,24 h,50 µg/mL
COc1cccc(OC)c1C(=O)N[C@@H]1C(=O)N2[C@@H]1SC(C)(C)[C@@H]2C(=O)O,,ATCCBAA1717,"drug-resistant strain, clinical isolate",> 64 µg/mL
CO/N=C(\C(=O)N[C@@H]1C(=O)N2C(C(=O)O)=C(CSc3nc(=O)c(=O)[nH]n3C)CS[C@H]12)c1csc(N)n1,,USA300,,64 µg/mL
CN[C@H](CC(C)C)C(=O)N[C@H]1C(=O)N[C@@H](CC(N)=O)C(=O)N[C@H]2C(=O)N[C@H]3C(=O)N[C@H](C(=O)N[C@H](C(=O)O)c4cc(O)cc(O)c4-c4cc3ccc4O)[C@H](O)c3ccc(c(Cl)c3)Oc3cc2cc(c3O[C@@H]2O[C@H](CO)[C@@H](O)[C@H](O)[C@H]2O[C@H]2C[C@](C)(N)[C@H](O)[C@H](C)O2)Oc2ccc(cc2Cl)[C@H]1O,,VRSA,drug-resistant strain,> 16 µg/mL
c1ccc2c(-c3nc4ccccc4[nH]3)c3ccccc3cc2c1,broth dilution,ATCC43300 MRSA,drug-resistant strain,64 µg/mL
CCCCCC/C=C\CCCCCCCCCC(=O)NP(=O)(O)O,,ATCC33591 MRSA,drug-resistant strain,200 µg/mL
Clc1ccc(-c2nc3ccccc3[nH]2)cc1,broth dilution,ATCC43300 MRSA,drug-resistant strain,128 µg/mL
Cc1ccccc1-n1c(Cn2cnc3c(N)ncnc32)nc2cccc(C)c2c1=O,,NCTC8325,,> 30 µM
CCCCCC/C=C\CCCCCCCCCC(=O)CP(=O)(O)O,,ATCC33591 MRSA,drug-resistant strain,100 µg/mL
Cc1ccc2[nH]c3c(c2c1)CCCC3NCCc1ccc(Br)cc1 (stereo not shown),broth dilution,MRSA USA300,,4 µg/mL
CN[C@H](CC(C)C)C(=O)N[C@H]1C(=O)N[C@@H](CC(N)=O)C(=O)N[C@H]2C(=O)N[C@H]3C(=O)N[C@H](C(=O)N[C@H](C(=O)O)c4cc(O)cc(O)c4-c4cc3ccc4O)[C@H](O)c3ccc(c(Cl)c3)Oc3cc2cc(c3O[C@@H]2O[C@H](CO)[C@@H](O)[C@H](O)[C@H]2O[C@H]2C[C@](C)(N)[C@H](O)[C@H](C)O2)Oc2ccc(cc2Cl)[C@H]1O,broth dilution,ATCC25923,,1 µg/mL
Cc1ccc2nc(-c3cccc(O)c3)[nH]c2c1,broth dilution,ATCC43300 MRSA,drug-resistant strain,64 µg/mL
CC1(C)CC[C@]2(C(=O)O)CC[C@]3(C)C(=CC[C@@H]4[C@@]5(C)CC[C@H](O)C(C)(C)[C@@H]5CC[C@]43C)[C@@H]2C1,,83254,,64 µg/mL
C[C@H]1COCCN1c1nc(NCc2cccnc2C(F)(F)F)c2cccnc2n1,broth dilution,MRSA,,128 µg/mL
Fc1ccc(-c2nc3ccccc3[nH]2)cc1,broth dilution,ATCC43300 MRSA,drug-resistant strain,512 µg/mL
Cc1ccccc1-n1c(Cn2ncc3c(N)ncnc32)nc2cccc(C)c2c1=O,,NCTC8325,,> 30 µM
COC(=O)c1cc(-c2cccc(NC(=S)NC3CCCCC3)c2)on1,broth dilution,ATCC29213,,> 64 µg/mL
C/C(=C\C(=O)OCCCCCCCCC(=O)O)C[C@@H]1OC[C@H](C[C@@H]2O[C@H]2[C@@H](C)[C@H](C)O)[C@@H](O)[C@H]1O,,BAA1556 MRSA,drug-resistant strain,> 8000 µM
COC(=O)c1cc(-c2cccc(NC(=O)Nc3cc(Cl)ccc3Cl)c2)on1,broth dilution,ATCC29213,,> 64 µg/mL
CCC(CC)c1cc(CCN2CCCN(Cc3ccc(C(F)(F)F)cc3)CC2)nc(-c2ccncc2)n1,,ATCCBAA1717,"drug-resistant strain, clinical isolate",4 µg/mL
C=CCCCCCCCCC(=O)C(F)(F)P(=O)(O)O,,ATCC33591 MRSA,drug-resistant strain,> 200 µg/mL
COC(=O)c1cc(-c2cccc(NC(=S)Nc3cccc(Cl)c3)c2)on1,broth dilution,ATCC29213,,> 64 µg/mL
O=C(Nc1ccc(O)cc1)Nc1ccc(Cl)c(C(F)(F)F)c1,,NCTC8325,,100 µM
O=C(CCCCCCCCCCOc1ccccc1)CP(=O)(O)O,,ATCC33591 MRSA,drug-resistant strain,100 µg/mL
COc1ccc(-c2nc3ccc(C)cc3[nH]2)cc1O,broth dilution,ATCC43300 MRSA,drug-resistant strain,128 µg/mL
COC(=O)c1cc(-c2cccc(NC(=O)Nc3cccc(C#N)c3)c2)on1,broth dilution,ATCC29213,,> 64 µg/mL
CC(C)C[C@H](NC(=O)[C@@H](NC(=O)N[C@H](C(=O)O)C(C)C)[C@@H]1CCNC(=N)N1)C(=O)NCCCN[C@H](C(=O)O)[C@H](O[C@@H]1O[C@H](CN)[C@@H](O)[C@H]1O)[C@H]1O[C@@H](n2ccc(=O)[nH]c2=O)[C@H](O)[C@@H]1O,,NEWMAN,,> 80 µg/mL
COC(=O)c1cc(-c2cccc(NC(=O)Nc3c(C)cccc3C)c2)on1,broth dilution,ATCC29213,,> 64 µg/mL
CCCCCCCCCCCC(=O)C(F)(F)P(=O)(O)O,,ATCC33591 MRSA,drug-resistant strain,> 200 µg/mL
